Data on three compounds can be found in article PMC3493172 (Biochemistry, 2012).

Structures are written as SMILES. Changes are numbered by the printed parent chain. “And” between values parts separate entries of the source, which are not always exact repeats. Equal values may be shown once. Read-outs that look alike come from different tables or passages of the source.

For data set [1], the target named is T1, EAAC1 (Rattus norvegicus, UniProt P51907).
T1 sequence (P51907 1-523): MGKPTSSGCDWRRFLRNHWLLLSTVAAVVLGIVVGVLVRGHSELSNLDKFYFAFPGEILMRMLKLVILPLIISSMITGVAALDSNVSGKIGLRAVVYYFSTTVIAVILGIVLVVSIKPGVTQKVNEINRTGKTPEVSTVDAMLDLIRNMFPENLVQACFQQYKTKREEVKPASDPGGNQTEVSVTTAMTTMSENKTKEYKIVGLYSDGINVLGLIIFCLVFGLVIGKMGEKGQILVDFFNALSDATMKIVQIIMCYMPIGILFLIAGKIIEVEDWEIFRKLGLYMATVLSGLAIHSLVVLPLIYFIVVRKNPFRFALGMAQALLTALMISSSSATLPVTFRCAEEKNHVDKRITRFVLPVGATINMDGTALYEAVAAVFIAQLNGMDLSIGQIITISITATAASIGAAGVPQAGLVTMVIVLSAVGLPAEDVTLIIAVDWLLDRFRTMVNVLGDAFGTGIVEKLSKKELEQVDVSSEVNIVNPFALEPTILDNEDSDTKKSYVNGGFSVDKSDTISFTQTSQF
The experiment in a line: Whole-cell current recording of EAAC1WT expressed in HEK 293T cells. The format is cell-based. As to conditions: for effect on anion current when applied alone: 100 μM applied alone, intracellular SCN−. The method, boiled down:
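HEK 293T cells transfected with EAAC1 plasmid plus RFP DNA (JetPRIME) and used at least 24 h later; whole-cell patch clamp held at 0 mV. Ki came from test-compound dose-response curves of glutamate-induced anion current at 20, 50 and 100 μM L-glutamate (forward mode: 140 mM NaCl outside, 140 mM KSCN pipette). Reverse mode used KSCN outside with NaCl + 10 mM L-Glu in the pipette. Homoexchange used NaCl + 1 mM L-glutamate outside with NaSCN + 10 mM L-glutamate in the pipette.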

For data set [2] the following is noted: physiological conditions; cited from earlier work.
The subject of data set [3] is glutamate transport. As to conditions: cited from earlier work.
The target of data set [4] is T2, EAAC1R446Q (Rattus norvegicus, UniProt P51907, R446Q).
T2 sequence (P51907 1-523 R446Q): T1 sequence (P51907 1-523) with R446Q
The experiment in a line: Whole-cell current recording of EAAC1 with the R446Q mutation, exchange mode. As to conditions: application of 1 mM L-glutamate or 0.2 mM TBOA; NaSCN pipette; 0 mV. It counts as cell-based.

The nature of data set [5]: pKa of the 3-hydroxyl-Δ2-isoxazoline group. It counts as physicochemical. Particulars: pH 7.3, based on its pKa.
For data set [6] the following is noted: cited from earlier work.
Data set [7] addresses T1, EAAC1. The experiment in a line: Pre-incubation / rapid solution exchange experiment. It counts as cell-based. Summed up:
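Transfected HEK 293T cells, whole-cell at 0 mV; bath 140 mM NaMES, pipette 140 mM KSCN. Test compound (3, 20 or 100 μM) applied 2 s by solution exchange, then rapid washout with simultaneous switch to 1 mM L-glutamate (~10 ms exchange resolution, ~100 mbar). Responses normalised to a 100 μM glutamate control, n = 3; observed rate constants taken as 1/τ.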

Data set [8] addresses T1, EAAC1. Kind of data set: Laser-pulse photolysis of MNI-caged glutamate, pre-steady-state kinetics. The format is cell-based. The method, boiled down: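 HEK 293T cells co-transfected with EAAC1 and RFP plasmids, used ≥24 h later; whole-cell clamp at 0 mV. 1 mM MNI-caged L-glutamate pre-applied 4 s, then ~5 ns 355 nm pulse releasing ~60–100 μM glutamate; 160 ms at 50 kHz, ±10 μM test compound. Bath 140 mM NaMES; pipette 140 mM KMES (transport) or KSCN (anion). Exponential fits→decay rate constants.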

The test system of data set [9] is glutamate transporters in synaptosomes prepared from rat brains. As to conditions: (+)-HIP-B eutomer versus (−)-HIP-B; cited from earlier work.

Take `N[C@H](C(=O)O)[C@H](OCc1ccccc1)C(=O)O` (racemic) [TBOA, DL-threo-β-benzyloxyaspartic acid]: in [1] (0 mV), the “effect on anion current when applied alone” value is “generated outward current”. Besides, the neurotoxicity result in data set [2] is “neurotoxic”. Besides, in data set [3], the “apparent affinity for inhibition of glutamate transport” value was “sub-μM range”. Also, the “current induced in EAAC1R446Q” value in data set [4] is listed as less than 5 pA.
For `O=C(O)[C@H]1NC[C@@H]2C(O)=NO[C@@H]21` [(+)-HIP-B, (+)-(3aS,6S,6aS)-3-Hydroxy-4,5,6,6a-tetrahydro-3aH-pyrrolo[3,4-d]isoxazole-6-carboxylic acid], the “effect on anion current when applied alone” value in [1] (0 mV) is “did not induce or inhibit anion current”. In addition, the “transport current when applied alone” value in data set [1] (100 μM, NaMES extracellular, KMES pipette, 0 mV) is given as “did not elicit transport current”. Further, the “alleviation of TBOA (1 μM) inhibition of leak anion current” value in [1] (any concentration tested, up to 70 μM, in the presence of 1 μM TBOA) was “unable to alleviate the TBOA effect”. Also, the Ki in data set [1] (read-out: Ki value (range used for estimate), approximate value in discussion) was approximately 20 µM; in data set [1] (read-out: inhibition constant Ki, glutamate-induced anion current, forward transport mode, 20 μM glutamate, n = 3, 0 mV, KSCN pipette), 8.7 ± 1.5 µM; in [1] (read-out: inhibition constant Ki, glutamate-induced anion current, forward transport mode, 100 μM glutamate, n = 3, 0 mV, KSCN pipette) it was 9.2 ± 1.2 µM; in [1] (read-out: inhibition constant in the reverse transport mode, 20 μM glutamate, n = 3, reverse transport mode), 23.2 ± 2.5 µM. Moreover, the “fraction in neutral form” value in data set [5] is “less than 1%”. Moreover, the “pKa of the 3-hydroxyl-Δ2-isoxazoline group” value in data set [6] is recorded as 5.1. Moreover, in data set [7] (estimated from Ki in the 20 μM range and dissociation on the 50 ms time scale), the “bimolecular rate constant for binding” value was ~10^6 M^−1s^−1. In addition, the “time scale of binding at the relevant concentration range” value in data set [7] (estimated from bimolecular rate constant) is 20 to 50 ms. In [7] (washout), the “time for full reversal of inhibition” value was not above 500 ms. In addition, in data set [7] (washout experiment), the “time scale of dissociation from binding site” value is 50 to 60 ms and ~50 ms. For the same compound, the “effect on peak of transient anion current” value in data set [8] (anion conducting mode) is “inhibited strongly”. In addition, in data set [8] (forward transport mode), the “effect on decay time constants τfast and τslow of transient transport current” value was “virtually unaffected”. In addition, in data set [9], the “eudismic ratio, inhibition of [3H]D-aspartate uptake” value is listed as 10.
As to `N[C@@H](CCC(=O)O)C(=O)O` [glutamate, L-glutamate, reference compound], the “time constant for activation of anion current by glutamate” value in data set [7] (1 mM glutamate, no inhibitor, limited by solution exchange) came out at 7 ± 2 ms. The “current induced in EAAC1R446Q” value in data set [4] is less than 5 pA.
